Data taken from ChEMBL document CHEMBL2150999, “Design, synthesis and biological evaluation of benzo[e][1,2,4]triazin-7(1H)-one and [1,2,4]-triazino[5,6,1-jk]carbazol-6-one derivatives as dual inhibitors of beta-amyloid aggregation and acetyl/butyryl cholinesterase” (Eur J Med Chem, 2012).
≈ marks a conversion by molar mass, not a printed value. Calls of active or inactive are those of the source. The calls are words filed in the database; no cut-off is given here.

How the values were obtained:
[1] = target: Acetylcholinesterase (Electrophorus electricus) (UniProt O42275); test: Inhibition of electric eel AChE using acetylthiocholine iodide as substrate at 10 uM after 20 mins by Ellman's method
[2] = target: Cholinesterase (Equus caballus) (UniProt P81908); test: Inhibition of equine serum BChE using butyrylthiocholine iodide as substrate at 10 uM after 20 mins by Ellman's method
[3] = Inhibition of HFIP-induced amyloid beta (1-40) aggregation after 2 hrs by thioflavin T fluorescence method
In short: (§1)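 Pre-monomerized Aβ1-40 (HFIP-dissolved, lyophilized) at 30 µM in PBS (0.01 M, NaCl 0.1 M, pH 7.4) with 2% HFIP and 10% DMSO, coincubated with compound in triplicate at 25 °C for 2 h. Sample mixed with 25 µM ThT in 0.025 M phosphate pH 6.0; excitation 440 nm, emission 485 nm. Peptide-free blanks subtracted; % inhibition versus control. Primary screen at 100 µM. IC50 from 5–7 concentrations (200–0.01 µM) tested in duplicate, three independent experiments.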

[4] = Inhibition of HFIP-induced amyloid beta (1-40) aggregation at 100 uM after 2 hrs by thioflavin T fluorescence method; in short: as §1
[5] = Inhibition of amyloid beta (1-40) beta-sheet transition assessed as decrease in beta-sheet level after 7 days by CD spectroscopic analysis relative to control
In short: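 Aβ1-40 (50 µM) in PBS with 10% ethanol, alone or with compound (10 or 50 µM), incubated at 37 °C without agitation. CD spectra 195–250 nm were recorded at room temperature in a 0.1 cm cell, with buffer/ethanol or inhibitor blank baseline subtracted. Absolute ellipticity at 215 nm was followed over time and expressed relative to the control plateau.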

[6] = Inhibition of amyloid beta (1-42) aggregation at 100 uM measured at 8 hrs and 24 hrs by thioflavin T fluorescence method
In short: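 Aβ1-42 (30 µM) in PBS/10% DMSO at 37 °C, alone or with compound at 100 µM. ThT fluorescence (ex 440, em 485 nm) read at 8 h and 24 h, reported in arbitrary units; mean ± SEM of three independent experiments.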

[7] = Inhibition of amyloid beta (1-40) fibrillation assessed as extended fibrillar weft formation at 50 uM after 7 days by TEM analysis
In short: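 Aβ1-40 (50 µM) in PBS/10% ethanol, with compound at 10 or 50 µM, incubated at 37 °C for up to 10 days. Aliquots taken at 7 days were applied to carbon-coated grids and negatively stained with 2% w/v uranyl acetate. Imaged by TEM at 60 kV and 39 000-fold magnification, compared with self-aggregating control.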

[8] = Aqueous solubility of the compound in PBS buffer; type: physicochemical
In short: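 Preliminary solubility in the incubation medium (PBS with up to 10% ethanol cosolvent) measured by UV spectroscopy; used to set the maximum soluble test concentration.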

Acetylcholinesterase = Acetylcholinesterase (Electrophorus electricus, UniProt O42275); test: Inhibition of electric eel AChE using acetylthiocholine iodide as substrate after 20 mins by Ellman's method
In short: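 Enzyme (eel AChE 463 U/mg or equine serum BChE 13 U/mg) in 0.1 M phosphate buffer pH 8.0 with DTNB, preincubated with inhibitor 20 min at 25 °C. Then acetylthiocholine or butyrylthiocholine iodide added; absorbance rise at 412 nm read 5.0 min at 25 °C. DMSO below 1%. IC50 from nonlinear regression of response/log(concentration), six to seven concentrations, 1×10^-8 to 1×10^-4 M. Means of three independent experiments.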

Acetylcholinesterase (Electrophorus electricus), sequence (O42275 24-633 limits assumed): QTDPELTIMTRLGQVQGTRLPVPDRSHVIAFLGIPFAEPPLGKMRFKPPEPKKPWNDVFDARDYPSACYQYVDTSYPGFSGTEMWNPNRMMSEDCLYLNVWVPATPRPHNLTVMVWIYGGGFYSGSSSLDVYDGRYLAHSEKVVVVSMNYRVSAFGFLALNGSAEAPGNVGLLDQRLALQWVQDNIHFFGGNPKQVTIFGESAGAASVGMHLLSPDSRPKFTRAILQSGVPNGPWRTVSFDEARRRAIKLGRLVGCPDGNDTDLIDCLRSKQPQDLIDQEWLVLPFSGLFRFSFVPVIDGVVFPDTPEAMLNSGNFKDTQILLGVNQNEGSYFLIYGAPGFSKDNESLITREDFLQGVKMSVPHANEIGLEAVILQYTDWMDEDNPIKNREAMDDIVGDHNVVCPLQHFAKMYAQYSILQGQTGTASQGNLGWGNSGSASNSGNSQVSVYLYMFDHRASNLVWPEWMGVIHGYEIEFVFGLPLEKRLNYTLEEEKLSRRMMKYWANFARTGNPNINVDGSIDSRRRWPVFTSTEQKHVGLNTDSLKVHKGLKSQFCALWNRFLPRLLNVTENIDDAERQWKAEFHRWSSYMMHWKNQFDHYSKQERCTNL
Cholinesterase (Equus caballus), sequence (P81908 whole entry): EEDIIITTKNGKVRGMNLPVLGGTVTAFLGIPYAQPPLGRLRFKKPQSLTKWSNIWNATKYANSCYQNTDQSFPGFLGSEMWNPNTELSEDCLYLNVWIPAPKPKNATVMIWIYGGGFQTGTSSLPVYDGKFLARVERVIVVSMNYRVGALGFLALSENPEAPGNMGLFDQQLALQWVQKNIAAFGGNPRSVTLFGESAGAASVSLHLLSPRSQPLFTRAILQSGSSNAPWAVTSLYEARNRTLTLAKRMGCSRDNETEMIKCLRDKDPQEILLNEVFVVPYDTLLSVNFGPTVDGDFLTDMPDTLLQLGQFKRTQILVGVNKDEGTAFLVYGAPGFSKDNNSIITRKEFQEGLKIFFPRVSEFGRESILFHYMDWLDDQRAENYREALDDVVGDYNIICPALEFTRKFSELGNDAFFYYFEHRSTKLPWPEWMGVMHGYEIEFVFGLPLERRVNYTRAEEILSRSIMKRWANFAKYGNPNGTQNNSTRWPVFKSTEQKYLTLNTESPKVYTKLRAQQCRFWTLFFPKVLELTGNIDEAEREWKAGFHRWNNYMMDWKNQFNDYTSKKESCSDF
Acetylcholinesterase, sequence (O42275 whole entry): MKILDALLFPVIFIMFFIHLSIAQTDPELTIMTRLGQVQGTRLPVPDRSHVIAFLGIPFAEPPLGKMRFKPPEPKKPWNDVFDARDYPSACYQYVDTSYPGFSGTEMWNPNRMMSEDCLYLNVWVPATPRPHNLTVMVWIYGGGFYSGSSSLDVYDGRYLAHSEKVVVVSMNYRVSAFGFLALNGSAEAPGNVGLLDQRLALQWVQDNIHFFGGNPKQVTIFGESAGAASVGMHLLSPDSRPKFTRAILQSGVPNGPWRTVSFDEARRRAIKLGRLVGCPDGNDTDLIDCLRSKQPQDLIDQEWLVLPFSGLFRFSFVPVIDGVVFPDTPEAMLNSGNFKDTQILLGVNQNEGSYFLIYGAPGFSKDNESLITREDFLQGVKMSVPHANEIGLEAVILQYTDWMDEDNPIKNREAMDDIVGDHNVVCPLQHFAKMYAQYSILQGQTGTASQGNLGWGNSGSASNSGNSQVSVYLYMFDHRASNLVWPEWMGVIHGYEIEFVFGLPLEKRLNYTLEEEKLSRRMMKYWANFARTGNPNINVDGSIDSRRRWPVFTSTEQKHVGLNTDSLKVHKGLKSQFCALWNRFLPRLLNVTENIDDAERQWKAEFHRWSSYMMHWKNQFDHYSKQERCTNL

Row | SMILES | inhibition [1] [%] | inhibition [2] [%] | IC50 [3] [µM] | inhibition [4] [%] | inhibition [5] | inhibition [6] | inhibition [7] | solubility [8] [µM] | IC50 (Acetylcholinesterase) [µM]
1 | O=c1cc2n(-c3ccccc3)nc(-c3ccccc3)nc-2cc1N1CCCc2ccccc21 | 41 | 10 | 6.7 | – | – | – | – | – | –
2 | O=c1cc2n(-c3ccccc3)nc(-c3ccccc3)nc-2cc1N1CCc2ccccc2C1 | 47 | 14 | – | 68 | – | – | – | – | –
3 | O=c1c(N2CCCC2)cc2nc(-c3ccccc3)nn3c4ccccc4c1c23 | 44 | 52 | 2 | – | – | – | – | – | –
4 | O=c1ccc2nc(-c3ccccc3)nn3c4ccccc4c1c23 | 46 | 59 | 6.1 | – | inactive | Active | Active | 50 (≈ 14.9 µg/mL) | –
5 | CC1CCCN(c2cc3nc(-c4ccccc4)nn(-c4ccccc4)c-3cc2=O)C1 (stereo not drawn) | 55 | 25 | 0.73 | – | – | – | – | – | –
6 | O=c1c(O)c(-c2ccc(O)c(O)c2)oc2cc(O)cc(O)c12 | – | – | – | – | – | Active | – | – | –
7 | O=c1cc2n(-c3ccccc3)nc(-c3ccccc3)nc-2cc1N1CCN(c2ccccc2)CC1 | – | 15 | – | 53 | – | – | – | – | 2.2
8 | CC1CCN(c2cc3nc(-c4ccccc4)nn(-c4ccccc4)c-3cc2=O)CC1 | 48 | 11 | – | 68 | – | – | – | – | –
9 | CC1CC(C)CN(c2cc3nc(-c4ccccc4)nn(-c4ccccc4)c-3cc2=O)C1 (stereo not drawn) | 46 | 18 | 1.2 | – | – | – | – | – | –
10 | O=c1c(N2CCC(c3ccccc3)CC2)cc2nc(-c3ccccc3)nn3c4ccccc4c1c23 | 48 | 11 | 3.9 | – | – | – | – | – | –
11 | O=c1cc2n(-c3ccccc3)nc(-c3ccccc3)nc-2cc1N1CCC(c2ccccc2)CC1 | 35 | 10 | 1.5 | – | – | – | – | – | –
12 | O=c1cc2n(-c3ccccc3)nc(-c3ccccc3)nc-2cc1N1CCCC1 | 54 | 15 | – | 68 | – | – | – | – | –
13 | CN1CCN(c2cc3nc(-c4ccccc4)nn(-c4ccccc4)c-3cc2=O)CC1 | 55 | 12 | – | 55 | – | – | – | – | –
14 | CN(Cc1ccccc1)c1cc2nc(-c3ccccc3)nn(-c3ccccc3)c-2cc1=O | 56 | 22 | 1 | – | – | – | – | – | –
15 | COc1cc2nc(-c3ccccc3)nn(-c3ccccc3)c-2cc1=O | 47 | 15 | – | 60 | – | – | – | – | –
16 | O=c1cc2n(-c3ccccc3)nc(-c3ccccc3)nc-2cc1N1CCCCC1 | 39 | 7 | 7.1 | – | – | – | – | – | –
17 | CC1CCCCN1c1cc2nc(-c3ccccc3)nn(-c3ccccc3)c-2cc1=O (stereo not drawn) | 0 | 22 | 0.37 | – | – | Active | – | – | –
18 | O=c1cc2n(-c3ccccc3)nc(-c3ccccc3)nc-2cc1N1CCCCCC1 | 46 | 47 | 2.8 | – | – | – | – | – | –
19 | CC1CCCN(c2cc3nc(-c4ccccc4)nn4c5ccccc5c(c2=O)c34)C1 (stereo not drawn) | 27 | 53 | 5.5 | – | – | – | – | – | –
20 | O=c1cc2n(-c3ccccc3)nc(-c3ccccc3)nc-2cc1N1CCOCC1 | 42 | 0 | – | 48 | – | – | – | – | –
